This passage reports IC50 results from ChEMBL document CHEMBL1795208 (J Med Chem, 2011).

Where only a bound is given, the exact number is not on record here.

What all share (assay type): functional, cell-based
For assay [1], the system named is SK-MEL-28. The assay can be described thus: Antiproliferative activity against human SK-MEL-28 cells after 72 hrs by MTS/PMS assay. The conditions noted are these: SK-MEL-28, 72 h. The method, boiled down:
(§1)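 Cells kept in Advanced DMEM/F12 (1:1) with non-essential amino acids, 2 mM L-glutamine, penicillin, streptomycin and 10% FBS at 37 °C, 5% CO2. Seeded at 2000/well, attached overnight. Compound added in DMSO across a concentration range (1% DMSO final) for 72 h. Viable cells read by MTS/PMS and normalized to 1% DMSO controls (100%). IC50 taken from separate triplicate experiments.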

Assay [2] can be described thus: Antiproliferative activity against human JMAR cells after 72 hrs by MTS/PMS assay. The method, boiled down:
as §1

Assay [3] relates to MCF7. In words: Antiproliferative activity against human MCF7 cells expressing estrogen receptor after 72 hrs by MTS/PMS assay. The conditions noted are these: MCF7, 72 h. The method, boiled down: as §1
Assay [4] in a line: Antiproliferative activity against human MDA1986 cells after 72 hrs by MTS/PMS assay. Conditions: MDA1986, 72 h. The procedure, abridged: as §1
The nature of assay [5]: Antiproliferative activity against human androgen-independent PC3MM2 cells after 72 hrs by MTS/PMS assay. The conditions noted are these: PC3MM2, 72 h. The procedure, abridged: as §1
A short description of assay [6]: Antiproliferative activity against human androgen-dependent LNCaP-LN3 cells after 72 hrs by MTS/PMS assay. The conditions noted are these: LNCaP-LN3, 72 h. The method, boiled down: as §1
The subject of assay [7] is B16-F10. In words: Antiproliferative activity against mouse B16F10 cells after 72 hrs by MTS/PMS assay. The conditions noted are these: B16-F10, 72 h. The method, boiled down: as §1
In assay [8] the test system is SK-BR-3. The assay can be described thus: Antiproliferative activity against human SKBR3 cells expressing HER2 after 72 hrs by MTS/PMS assay. Conditions: SK-BR-3, 72 h. The procedure, abridged: as §1

Usually IC50 stands for the concentration needed to halve the response being measured. A high value points to lower potency. In the case of `COc1cccc(-c2cc(C(=O)Nc3cc4ccc(OC5CC(C)(C)C[C@@H](O)[C@H]5O)c(C)c4oc3=O)ccc2OC)c1` (stereo partly drawn), the concentration for half-maximal inhibition (IC50) was 3.47 µM in assay [1]; 8.5 µM in assay [2]; above 100 µM in assay [3]; 18.8 µM in assay [4]; 2.49 µM in assay [5]; 1.24 µM in assay [6]. Moreover, the results for the IC50 in assay [7] and in assay [8] were 15.9 µM and above 100 µM, respectively.

With `COc1cccc(-c2cc(C(=O)Nc3cc4ccc(OC5C=CCC(C)C5)c(C)c4oc3=O)ccc2OC)c1` (stereo not drawn), the IC50 in assay [1] was 20.6 µM; in assay [2], 24.9 µM; in assay [4] it was 21.8 µM; in assay [7] it was above 50 µM.

Turning to `COc1cccc(-c2cc(C(=O)Nc3cc4ccc(OC5CN(C)C[C@@H](O)[C@H]5O)c(OC)c4oc3=O)ccc2OC)c1` (stereo partly drawn), the IC50 was 5.9 µM in assay [1]; 6.7 µM in assay [2]; 11 µM in assay [3]; 5.9 µM in assay [4]; 3.52 µM in assay [5]; 1.5 µM in assay [6]. For the same compound, the IC50 in assay [7] was 6.58 µM; in assay [8] it was 6.64 µM.

On to `COc1cccc(-c2cc(C(=O)Nc3cc4ccc(OC5C=CCCC5)c(C)c4oc3=O)ccc2OC)c1` (stereo not drawn), for which the concentration for half-maximal inhibition (IC50) was 18.6 µM in assay [1], 7.5 µM in assay [2], 22.4 µM in assay [4] and above 50 µM in assay [7].

Consider `COc1cccc(-c2cc(C(=O)Nc3cc4ccc(OC5C=CCN(C)C5)c(OC)c4oc3=O)ccc2OC)c1` (stereo not drawn), for which the half-maximal inhibitory concentration (IC50) in assay [1] turned out to be 1.48 µM; in assay [2], 1.94 µM; in assay [3] it was 1.65 µM; in assay [4], 2.36 µM; in assay [5] it was 0.98 µM; in assay [6], 0.36 µM. Also, the values for the IC50 in assay [7] and in assay [8] were 6.47 µM and 3.42 µM, respectively.

Regarding `COc1cccc(-c2cc(C(=O)Nc3cc4ccc(OC5CNC[C@@H](O)[C@H]5O)c(C)c4oc3=O)ccc2OC)c1` (stereo partly drawn), the IC50 in assay [1] stood at 6.14 µM; in assay [2], 5.89 µM; in assay [3] it was 2.07 µM; in assay [4], 5.6 µM; in assay [5], 6.33 µM; in assay [6], 4.9 µM. In addition, the IC50 worked out at 2.8 µM in assay [7] and 2.91 µM in assay [8].

For the compound `COc1cccc(-c2cc(C(=O)Nc3cc4cc(OC)c(OC5CCCNC5)c(C)c4oc3=O)ccc2OC)c1` (stereo not drawn), the IC50 in assay [1] was determined as 7.19 µM; in assay [2], 5.7 µM; in assay [3], 2.9 µM; in assay [4], 6.4 µM; in assay [5], 2.59 µM; in assay [6], 3.66 µM. The IC50 came to 1.84 µM in assay [7] and 2.27 µM in assay [8].

Turning to `COc1cccc(-c2cc(C(=O)Nc3cc4ccc(O[C@@H]5OC[C@@H](O)[C@H]5O)c(C)c4oc3=O)ccc2OC)c1`, the IC50 in assay [1] stood at 5.74 µM; in assay [2], 12.6 µM; in assay [3], 37.2 µM; in assay [4], 1.94 µM; in assay [6], 3.65 µM; in assay [7] it was 4.55 µM. This compound also returned an IC50 in assay [8] of 12.5 µM.

In the case of `COc1cccc(-c2cc(C(=O)Nc3cc4ccc(O[C@H]5OCCC[C@H]5O)c(C)c4oc3=O)ccc2OC)c1`, the IC50 is 19.6 µM in assay [1]; 3.6 µM in assay [2]; above 100 µM in assay [3]; 18.8 µM in assay [4]; 7.34 µM in assay [6]; 10.4 µM in assay [7]. The same compound registered an IC50 in assay [8] above 100 µM.

For `COc1cccc(-c2cc(C(=O)Nc3cc4ccc(OC5C=CCNC5)c(OC)c4oc3=O)ccc2OC)c1` (stereo not drawn), the IC50 in assay [1] is 5.49 µM; in assay [2], 6.71 µM; in assay [3] it was 1.43 µM; in assay [4], 5.97 µM; in assay [5], 4.88 µM; in assay [6] it was 6.45 µM. Also, the IC50 worked out at 3.41 µM in assay [7] and 3.07 µM in assay [8].

Turning to `COc1cccc(-c2cc(C(=O)Nc3cc4ccc(OC5CCN(C)CC5)c(OC)c4oc3=O)ccc2OC)c1`, the IC50 in assay [1] turned out to be 6.14 µM; in assay [2], 13.1 µM; in assay [3], 1.39 µM; in assay [4], 13.1 µM; in assay [5], 3.71 µM; in assay [6], 4.75 µM. For the same compound, the values for the IC50 in assay [7] and in assay [8] were 0.41 µM and 0.97 µM, respectively.

As to `COc1cccc(-c2cc(C(=O)Nc3cc4ccc(OC(C)=O)c(C)c4oc3=O)ccc2OC)c1`, the IC50 in assay [1] came to 2.14 µM; in assay [2], 12.6 µM; in assay [3], 1.4 µM; in assay [4], 1.67 µM; in assay [5], 2.85 µM; in assay [6] it was 1.5 µM. The IC50 in assay [7] was determined as 2.3 µM; in assay [8], 0.98 µM.

Regarding `COc1cccc(-c2cc(C(=O)Nc3cc4ccc(O[C@H]5C[C@H](O)CO5)c(C)c4oc3=O)ccc2OC)c1`, the IC50 is 21.4 µM in assay [1]; 24.1 µM in assay [2]; above 100 µM in assay [3]; 6.9 µM in assay [4]; 10.1 µM in assay [5]; 3.72 µM in assay [6]. Moreover, the IC50 in assay [7] was determined as 12.7 µM; in assay [8], 35.2 µM.

As to `COc1cccc(-c2cc(C(=O)Nc3cc4ccc(OC5CCCN(C(C)=O)C5)c(C)c4oc3=O)ccc2OC)c1` (stereo not drawn), the IC50 in assay [1] was 20.9 µM; in assay [2], 15.1 µM; in assay [3] it was above 50 µM; in assay [4], 22.4 µM; in assay [5], 3.42 µM; in assay [6], 1.23 µM. Moreover, the IC50 in assay [7] was 12.4 µM; in assay [8], above 50 µM.

As for `COc1cccc(-c2cc(C(=O)Nc3cc4ccc(OC5CCCN(C)C5)c(C)c4oc3=O)ccc2OC)c1` (stereo not drawn), the IC50 in assay [1] was determined as 6.14 µM; in assay [2], 12.6 µM; in assay [3] it was 5.04 µM; in assay [4] it was 4.5 µM; in assay [5], 4.23 µM; in assay [6] it was 1.22 µM. The IC50 in assay [7] was found to be 2.6 µM; in assay [8], 2.06 µM.

As to `COc1cccc(-c2cc(C(=O)Nc3cc4ccc(OC5C=CCNC5)c(C)c4oc3=O)ccc2OC)c1` (stereo not drawn), the IC50 in assay [1] came out at 5.41 µM; in assay [2] it was 3.4 µM; in assay [3], 1.73 µM; in assay [4], 6.54 µM; in assay [5] it was 4.4 µM; in assay [6], 4.27 µM. In addition, the IC50 was 2.94 µM in assay [7] and 1.61 µM in assay [8].

As to `COc1cccc(-c2cc(C(=O)Nc3cc4ccc(OC5CCCN(C)C5)c(OC)c4oc3=O)ccc2OC)c1` (stereo not drawn), the IC50 in assay [1] came to 7.14 µM; in assay [2] it was 7.5 µM; in assay [3], 1.38 µM; in assay [4], 11.4 µM; in assay [5], 2.16 µM; in assay [6], 1.78 µM. The values for the IC50 in assay [7] and in assay [8] were 1.51 µM and 1.4 µM, respectively.

In the case of `COc1cccc(-c2cc(C(=O)Nc3cc4cc(OC)c(OC5C=CCN(C(C)=O)C5)c(C)c4oc3=O)ccc2OC)c1` (stereo not drawn), the IC50 in assay [1] was found to be 27.6 µM; in assay [2] it was 35.1 µM; in assay [4], 25.1 µM; in assay [7], 21.4 µM.

Turning to `COc1cc2cc(NC(=O)c3cc4ccccc4[nH]3)c(=O)oc2c(C)c1OCCCN(C)C`, the IC50 in assay [1] came to 1.35 µM; in assay [2], 2.65 µM; in assay [3], 0.56 µM; in assay [4] it was 1.81 µM; in assay [5] it was 2.58 µM; in assay [7], 2.03 µM. The IC50 in assay [8] amounted to 0.57 µM.

For `COc1cccc(-c2cc(C(=O)Nc3cc4ccc(O[C@@H]5OCC[C@@H](O)[C@H]5O)c(C)c4oc3=O)ccc2OC)c1`, the IC50 in assay [1] amounted to 14.9 µM; in assay [2], 2.79 µM; in assay [3], 2.56 µM; in assay [4] it was 13.4 µM; in assay [6], 3.59 µM; in assay [7], 37.5 µM. Also, in assay [8], inhibition was half-maximal at 6.23 µM (IC50).

Regarding `COc1cccc(-c2cc(C(=O)Nc3cc4cc(OC)c(OC5CCCN(C(C)=O)C5)c(C)c4oc3=O)ccc2OC)c1` (stereo not drawn), the IC50 in assay [1] stood at 29.4 µM; in assay [2] it was 32.8 µM; in assay [4] it was 36.4 µM; in assay [7], 23.9 µM.

Consider `COc1cccc(-c2cc(C(=O)Nc3cc4ccc(OC5C=CCC(C)(C)C5)c(C)c4oc3=O)ccc2OC)c1` (stereo not drawn), for which the IC50 was 23.8 µM in assay [1], 6.7 µM in assay [2], 24.4 µM in assay [4] and above 50 µM in assay [7].

As to `COc1cccc(-c2cc(C(=O)Nc3cc4ccc(O[C@@H]5OCC[C@H]5O)c(C)c4oc3=O)ccc2OC)c1`, the IC50 in assay [1] is 18.4 µM; in assay [2] it was 14.9 µM; in assay [3] it was above 100 µM; in assay [4], 21.4 µM; in assay [7], 42.7 µM; in assay [8], above 100 µM.

For the compound `COc1cccc(-c2cc(C(=O)Nc3cc4ccc(O[C@@H]5OCCC[C@@H](O)[C@H]5O)c(C)c4oc3=O)ccc2OC)c1`, the IC50 in assay [1] is 18.5 µM; in assay [2], 7.4 µM; in assay [3], above 100 µM; in assay [4] it was 22.9 µM; in assay [6], above 100 µM; in assay [7], above 50 µM. In addition, the IC50 in assay [8] was found to be 2.38 µM.

Take `COc1cccc(-c2cc(C(=O)Nc3cc4cc(OC)c(O[C@@H]5OCC[C@@H](O)[C@H]5O)c(C)c4oc3=O)ccc2OC)c1`: the IC50 in assay [3] came out at 9.5 µM; in assay [5], 24 µM; in assay [6], 12.8 µM; in assay [8], 7.18 µM.

Take `COc1cccc(-c2cc(C(=O)Nc3cc4ccc(OC(N)=O)c(C)c4oc3=O)ccc2OC)c1`: the IC50 stood at 1.16 µM in assay [3], 6.37 µM in assay [5], 2.61 µM in assay [6] and 3.02 µM in assay [8].
